Compounds with a hit are over-represented: about 2% of the library has one in this group of screens.
MC4R barr agon = agonists of human melanocortin 4 receptor (MC4R) beta-arrestin. P32245. U2OS MC4R beta-arrestin complementation, luminescence; percent of melanotan II response, DMSO zero. activation, % at 8.9 µM. 360,000 tested, 0.98% active;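 active means activation above a per-plate cutoff, the mean activation of sample wells on that plate plus 3 SD, cut at about 8% in these data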
Target sequence (P32245 whole entry, looked up): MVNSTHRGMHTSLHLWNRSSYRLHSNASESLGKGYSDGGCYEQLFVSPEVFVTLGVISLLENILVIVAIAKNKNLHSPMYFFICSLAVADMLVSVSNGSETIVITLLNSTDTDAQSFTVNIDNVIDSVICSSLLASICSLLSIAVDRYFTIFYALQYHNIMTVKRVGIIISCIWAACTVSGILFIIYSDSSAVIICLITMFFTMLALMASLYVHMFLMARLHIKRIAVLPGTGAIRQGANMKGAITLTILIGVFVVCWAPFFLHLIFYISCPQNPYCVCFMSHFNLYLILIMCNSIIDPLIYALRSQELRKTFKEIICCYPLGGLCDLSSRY
UPR CHOP act = activators of apoptotic arm of unfolded protein response (CHOP); activation, % at 10 µM; CHO-CHOP luciferase reporter, UPR activation, luminescence; percent of tunicamycin response over DMSO baseline; 330,000 tested, 0.34% active;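 active means at 10 µM dose, activation of 40% or more, normalized to positive control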;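 further: 100% = tunicamycin at 10 µg/mL and 0% = DMSO alone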
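Evaluation: % reporter activation, DMSO baseline versus tunicamycin full activation; System: CHO-CHOP luciferase reporter cell line; Input: 500 cells/well; Incubation: 6 h compound treatment, 37 °C; Measured by: Steady-Glo luciferase luminescence; Dosing: one dose, 10 µM in 0.5% DMSO; Buffer or medium: F12 medium, 10% FBS; Benchmarks: positive tunicamycin 10 µg/mL, negative DMSO alone.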
UPR XBP1 act = activators of adaptive arm of unfolded protein response (XBP1); activation, % at 20 µM; CHO-XBP1 luciferase reporter, IRE1-XBP1 UPR activation, luminescence; percent of tunicamycin response, DMSO as zero; AID 463104; 330,000 tested, 0.33% active;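 active means versus positive control, 20 µM dose yields 30% or more activation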;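 further: 100% = tunicamycin at 10 µg/mL and 0% = DMSO only wells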
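Material – CHO cell line with stable XBP1 luciferase reporter · Buffer or medium – F12 plus 10% FBS · Compound – single point, 20 µM final compound, 1% DMSO · Schedule – 16-18 h cell attachment at 37 °C, then 6 h compound exposure · Signal – Steady-Glo luminescence read · Benchmarks – high control tunicamycin 10 µg/mL final, low control DMSO vehicle only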
A1 inh = inhibitors of the anti-apoptotic protein A1, read as caspase activation | MEF A1-2A-BIM cells, Caspase-Glo 3/7 luminescence, 3 h; percent of clofoctol response, vehicle zero | caspase activation, % (concentration not given with the values) | 330,000 tested, 0.066% active;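 active means over half of replicate activation scores above 10%, or exactly half above 10 with the replicate mean above 10; inconclusive means replicate mean below 10 yet half the replicates above 10; inactive means over half of replicates below 10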
MC4R antag cAMP = human MC4R antagonism in cAMP assay; inhibition, % at 6.5 µM; 360,000 tested, 0.48% active; MC4R-expressing cells, MTII-stimulated cAMP, LANCE TR-FRET;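 active means inhibition above its plate's cutoff, the mean of tested wells on that plate plus 3 SD, cut at about 29% in these data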;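 further: 0% = Melanotan II alone and 100% = Melanotan II plus saturating MCL0020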
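System – human MC4R-expressing U2OS cells · Also added – Melanotan II · Dosing – one concentration, 6.5 µM nominal · Timing – 30-min compound, 1-h challenge, 1-h detection, room temperature · Measured by – Eu-cAMP/anti-cAMP TR-FRET, emission 671 nm · Replicates – singlicate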
* marks the source's active call; other numbers are inactive results; ? = inconclusive; / = no result given.

SMILES	MC4R barr agon	UPR CHOP act	UPR XBP1 act	A1 inh	MC4R antag cAMP
N#CCCN(C(=S)NC(=O)c1cccs1)c1ccccc1F	1	-2	1	/	12
O=C(NCCN1CCN(c2ccccc2)CC1)Nc1ccc(Cl)cc1	9.2*	-1	-4	-1	5
CC(=O)Nc1cccc(/C(C)=N/Nc2ccc(S(=O)(=O)Nc3ccccc3C(=O)O)cc2[N+](=O)[O-])c1	-5	/	/	/	3
Cc1ccc(S(=O)(=O)N2CCN(C(=O)CSc3ccc(Cl)cc3)CC2)cc1	2	0	0	-1	5
COCCCN1C(=O)C(CC(=O)NCC2CCCCC2)CC(C(=O)N(C)C)=C1C (centres undefined)	1	/	/	/	5
COc1ccc(NC(=O)C[C@H]2C(=O)N(CCc3ccccc3)C[C@@H]2Cc2ccccc2)cc1	-1	/	/	/	6
Cc1ccc(SCc2ccc(C(=O)Nc3cc([N+](=O)[O-])ccc3C)cc2)cc1	23*	-2	-4	-1	4
C=CC[C@H](CC(=O)N[C@H](CO)Cc1ccccc1)C(=O)N[C@H](COC(=O)[C@@H](CC=C)CC(=O)OC(C)(C)C)Cc1c[nH]c2ccccc12	8.3*	1	2	-1	11
COc1ccc(-c2cc(C(=O)NCc3cccc(C(F)(F)F)c3)[nH]n2)c(C)c1	1	/	/	/	12
O=C(Nc1ccc(F)cc1)c1nc(S(=O)(=O)Cc2ccccc2)ncc1Cl	-4	-9	-11	0	8
COc1ccc2nc(NC(=O)Cn3cnc4ccccc4c3=O)sc2c1	8.3*	2	-2	0	16
CCCc1nc2nc(C)c(NS(=O)(=O)c3ccc(C)c(C)c3)c(=O)n2[nH]1	0	/	/	/	4
Cc1ccc(CNCc2cc3c(C(C)(C)C)nn(-c4ccccc4)c3[nH]c2=O)cc1	8.9*	1	8	0	13
Cc1ccc2c(c1)c1c(n2CC(O)CNC2CCCCC2)CCCC1 (centres undefined)	9.0*	4	11	0	-2
COc1ccc(OCC(=O)Nc2cc(S(=O)(=O)N3CCCCC3)ccc2OC)cc1	-3	1	-4	0	1
CCc1cccc(NS(=O)(=O)c2ccc(-n3cccn3)cc2)c1	8.3*	1	-5	-1	11
Nc1c(-c2cccs2)cnn1-c1nc(-c2ccc(F)cc2)cs1	9.6*	5	8	0	-1
N/C(Cc1ccc(Cl)c(Cl)c1)=N\OC(=O)c1cccs1	8.6*	-1	-1	0	-7
O=C(CCl)N=c1sccn1Cc1ccc(Cl)cc1Cl	12*	42*	1	3	21
COc1cc(CNCCc2ccccc2)cc(Br)c1OCC(=O)Nc1ccccc1C	8.6*	-2	3	1	-3
N#Cc1ccc(-c2ccc(F)cc2)nc1Oc1ccc(F)cc1	9.3*	-1	-2	-1	11
O=C(C[C@H]1C/C=C\C[C@H](NC(=O)OCC2c3ccccc3-c3ccccc32)C(=O)O[C@H](c2ccccc2)CNC1=O)N[C@H](CO)Cc1ccccc1	26*	0	-1	0	0
CN1CCN(CCCNC(=O)c2ccc(/C=C3\Sc4ccccc4N(Cc4ccccc4F)C3=O)cc2)CC1	8.9*	/	/	/	9
Cc1ccc(NC(=O)CCn2c(=S)oc3ccccc32)cc1F	8.3*	-2	0	0	4
O=C(Cn1c2[n+](c3ccc(C(F)(F)F)cc31)CCCCC2)Nc1ccc(Br)cc1	1	2	0	-1	30*
SMILES	MC4R barr agon	UPR CHOP act	UPR XBP1 act	A1 inh	MC4R antag cAMP
OCC1(CCCc2ccccc2)CCN(C2CCSCC2)CC1	2	0	5	0	7
COCCCN1C(=O)C(CC(=O)NC(c2ccccc2)c2ccccc2)CC(C(=O)N2CCOCC2)=C1C (centres undefined)	0	/	/	/	2
CC1(C(=O)NS(=O)(=O)c2cccc(OC(F)F)c2)CCN1C(=O)c1ccco1 (centres undefined)	0	/	/	/	-2
CC(C)C1C(=O)N(Cc2cn(Cc3ccco3)nn2)CCS(=O)(=O)N1Cc1ccc(-c2ccc(F)cc2)cc1 (centres undefined)	-1	/	/	/	4
CCCN1CCc2c(sc(NC(=O)c3ccc(S(=O)(=O)N(C)c4ccccc4)cc3)c2C(=O)NC)C1	-1	3	0	0	14
Cc1ccc(O)c(-c2cc(-c3ccccc3[N+](=O)[O-])[nH]n2)c1	8.9*	4	0	-1	2
CCCNC(=O)Cn1c(-c2ccc(F)cc2)cc(C(=O)OCC)c1C	8.3*	0	-4	-1	0
CCOC(=O)/C=c1\s/c(=C\c2sccc2C)c(=O)n1CC(=O)NCc1ccc(C)cc1	/	54*	64*	3	/
CCOC(=O)C1(C)CCCN1C(=O)c1ccc(C(F)(F)F)nc1C (centres undefined)	-2	/	/	/	-1
CN(C)CCCN(C(=O)CCc1ccccc1)c1nc2ccc(Br)cc2s1	9.5*	2	6	0	1
COc1cc(CN2C(=O)C(C)ON=C2c2cccs2)cc(OC)c1 (centres undefined)	-1	/	/	/	9
OC(c1cccnc1)c1nc(/C=C/c2ccc(C(F)(F)F)cc2)cs1 (centres undefined)	-1	/	/	/	7
CC1CCN(CCNC(=O)c2ccc3c(=O)n(Cc4ccc(Cl)cc4)c(=S)[nH]c3c2)CC1	9.9*	3	7	0	13
CCc1ccc(OCC(=O)Nc2ccc(S(=O)(=O)N3CCCC3)cc2)c(Br)c1	21*	-2	-2	0	14
O=C(O)c1ccccc1OC(C(=O)Nc1cc(Cl)cc(Cl)c1)c1ccccc1 (centres undefined)	9.3*	3	21	3	2
COc1ccc(C(=O)N2N=C(c3cccs3)CC2c2ccccc2O)cc1 (centres undefined)	12*	0	1	0	5
Oc1ccc(Cc2ccccc2)c2cccnc12	-3	/	/	/	1
Cc1ccccc1-c1ccc2c(c1)O[C@@H](CN(C)C(=O)Nc1ccc(C(F)(F)F)cc1)[C@H](C)CN([C@@H](C)CO)S2(=O)=O	-1	/	/	/	3
CC(C)(C)c1ccc(C(=O)N2CCC2(C)C(=O)NS(=O)(=O)c2ccccc2Cl)cc1 (centres undefined)	-1	/	/	/	10
CC(=O)c1nn(-c2cccc(Br)c2)cc1C(=O)c1ccc(Br)cc1	-1	2	4	0	-8
Cc1ccc(-c2nc3ccccc3s2)cc1NC(=S)NC(=O)/C=C/c1ccco1	0	12	25	-1	-6
COC(=O)C(Sc1ccc(Cl)cc1)C1SC(=S)N(Cc2ccccc2)C1=O (centres undefined)	-3	/	/	/	-10
Cn1cc(Cc2ccc(C(=O)NC34CC5CC(CC(C5)C3)C4)cn2)c2ccccc21	0	/	/	/	10
COC(=O)[C@@H]1Cc2c([nH]c3ccccc23)C(C)(C)N1C(=O)CCl	13*	8	10	1	5

Screening results: PubChem, several laboratories
